A short description of experiment [1]: inhibitors of TNFa-induced NFkB p65 translocation, primary screen, imaging, HUVEC, MLSMR starter and 10KST1 sets (AID 438;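 active = inhibition above 20% together with a positive visual image hit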;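 also: compound added about 3h40 before a 20 min TNFalpha stimulation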;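 as to inhibition: signal is the nuclear over cytoplasmic p65 intensity ratio per well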). Conditions: HUVEC TNFa-induced p65 nuclear translocation; cell count: measured here: nuclei count (cytotoxicity indicator), at 2.08 µM; inhibition: at 2 µM, stronger effect = higher value, 0% TNFa-plus-vehicle, 100% no-TNFa wells.
Experiment [2] is described as follows: endothelial E-selectin expression blockers – imaging, HUVEC, immunofluorescence, MLSMR starter and 10KST1 sets, primary screen (AID 487;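 active = visually confirmed hit in the image check and inhibition above 20%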;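 as to inhibition: signal is fraction of cell area covered by stained E-selectin grains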;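 as to nuclei count: 100% = median nuclei count of all wells on the same plate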). Conditions: HUVEC TNFalpha-induced E-selectin immunofluorescence imaging, at 2 µM; inhibition: stronger effect = higher value; nuclei count: measured here: cell number, toxicity.
Experiment [3] is described as follows: Primary imaging screen for DUSP6 inhibitors that restore phospho-Erk in transfected HeLa cells, chemical complementation (AID 609;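 active = compounds giving at least 50% inhibition in the cell-based MKP-3 phosphatase rescue imaging test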;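 as to inhibition: phospho-Erk level distribution per well compared with pooled transfected vehicle control wells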). Conditions: HeLa MKP-3 transfected, phospho-Erk imaging KS statistic, at 10 µM, cells stimulated with TPA for 15 min.
Experiment [4] has as its target Dual specificity protein phosphatase 6 (Homo sapiens) (UniProt Q16828). Described as above. Conditions: HeLa MKP-3 transfected, phospho-Erk imaging KS statistic; at 10 µM; stronger effect = higher value; cells stimulated with TPA for 15 min.
Experiment [5] concerns the target Voltage-gated potassium channel subunit beta-2 (Rattus norvegicus) (UniProt P62483). Put plainly: inhibitors of rat Kvbeta2 reductase activity – biochemical, NADPH fluorescence, primary screen (AID 622;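 active = fluorescence slope higher than the sample average by over 3 SD, cut at about -0.22 in these data, passing the limit was not always enough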;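 also: slope of raw intensity against log time taken from 70 to 1610 s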). Conditions: recombinant KvBeta, 4-cyanobenzaldehyde reduction, at 10 µM, stronger effect = higher value.
Experiment [6] has the same target. Put plainly: enhancers of rat Kvbeta2 NADPH turnover – biochemical, NADPH fluorescence, primary screen (AID 623;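 active = NADPH fluorescence slope more negative than the mean of all samples by about 3 SD, 99.7% confidence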;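 also: fluorescence intensity change per second fitted from 20 to 320 s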). Conditions: Recombinant KvBeta, NADPH fluorescence decrease slope, 10 min; at 10 µM; stronger effect = lower value.
Experiment [7] concerns the target Alpha-2C adrenergic receptor (Homo sapiens) (UniProt P18825). Briefly: compounds altering alpha2C-coupled GIRK flux – cell-based, HEK293 alpha2C/GIRK1/2, thallium flux, primary screen (AID 624;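 active = fluorescence slope after compound addition differing from the mean of all screened samples at 99.7% confidence, in either direction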;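 also: slope of fluorescence ratio to pre-addition baseline per second over 15 to 24 s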). Conditions: thallium flux BTC fluorescence, at 10 µM, actives lie on both sides.
A short description of experiment [8]: inhibitors of larval lipid processing in zebrafish, primary screen, whole organism, PED6 fluorescence, gall bladder and intestine (AID 686).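 Also: larvae 5 to 7 days old with five fish per well; signal comes from phospholipase A2 cleavage of quenched PED6 carried via bile; overnight exposure to compound and PED6 before scoring.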 Conditions: Zebrafish larvae PED6 lipid processing, fluorescence scoring; screened at 20 µM (by protocol). Put shortly:
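Test system – live zebrafish larvae aged 5-7 days, whole organism · Buffer or medium – E3 fish medium · Reagent – quenched phospholipase substrate PED6, 100 nM final, ingested by larvae · Doses – 20 µM single dose · Incubation – overnight compound and PED6 incubation · Technique – visual fluorescence microscopy scoring of gall bladder, gut · Read-out basis – visual per-well fluorescence inhibition score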

The nature of experiment [9]: loss of swimming-algae plug formation – whole organism, Chlamydomonas reinhardtii, WT vs cilia-less mutant, absorbance, 96-well, primary screen (AID 463189;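 active = inhibition at or above 50% relative to wild type and mutant plate controls; inactive = inhibition below 50%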;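 also: 0% = wild type cc124 cells in DMSO and 100% = ciliumless bld1 mutant cells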). Conditions: Chlamydomonas reinhardtii gravitaxis, OD600 absorbance, 2 days; at 10 µM; stronger effect = higher value.
Where [10] appears, read: measured here: cell density z-score.
Where [11] appears, read: measured here: nuclear c-Myc green intensity z-score.
Where [12] appears, read: measured here: nuclear pErk red intensity z-score, stronger effect = higher value.

Activity calls are given as the source filed them.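 The calls were made as follows, unless noted: active = a full or partial loss of lipid-probe fluorescence in the fish gall bladder, intestine or both, judged by eye; inactive = no fluorescence loss, or compound toxic to the fish.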

Voltage-gated potassium channel subunit beta-2 (Rattus norvegicus), sequence (P62483 whole entry, looked up): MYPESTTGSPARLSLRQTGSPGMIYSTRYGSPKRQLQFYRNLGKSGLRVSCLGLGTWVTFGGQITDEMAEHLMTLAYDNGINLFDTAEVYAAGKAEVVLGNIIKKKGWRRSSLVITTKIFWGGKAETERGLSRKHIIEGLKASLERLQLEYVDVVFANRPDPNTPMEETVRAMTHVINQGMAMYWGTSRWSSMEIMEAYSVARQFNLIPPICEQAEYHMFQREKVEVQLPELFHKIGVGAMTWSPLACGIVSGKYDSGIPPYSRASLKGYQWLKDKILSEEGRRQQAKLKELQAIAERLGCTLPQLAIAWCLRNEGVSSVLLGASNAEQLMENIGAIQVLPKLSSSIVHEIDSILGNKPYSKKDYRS
Dual specificity protein phosphatase 6 (Homo sapiens), sequence (Q16828 whole entry, looked up): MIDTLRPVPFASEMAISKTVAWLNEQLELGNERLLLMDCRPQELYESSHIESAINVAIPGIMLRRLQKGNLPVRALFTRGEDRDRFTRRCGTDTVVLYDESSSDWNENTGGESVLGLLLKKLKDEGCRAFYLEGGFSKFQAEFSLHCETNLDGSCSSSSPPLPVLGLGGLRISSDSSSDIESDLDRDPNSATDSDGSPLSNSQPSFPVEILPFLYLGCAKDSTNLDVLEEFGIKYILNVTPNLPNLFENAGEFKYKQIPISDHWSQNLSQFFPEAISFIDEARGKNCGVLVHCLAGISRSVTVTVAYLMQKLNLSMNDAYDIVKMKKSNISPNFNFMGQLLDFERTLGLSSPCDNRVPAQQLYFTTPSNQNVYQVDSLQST
Alpha-2C adrenergic receptor (Homo sapiens), sequence (P18825 whole entry, looked up): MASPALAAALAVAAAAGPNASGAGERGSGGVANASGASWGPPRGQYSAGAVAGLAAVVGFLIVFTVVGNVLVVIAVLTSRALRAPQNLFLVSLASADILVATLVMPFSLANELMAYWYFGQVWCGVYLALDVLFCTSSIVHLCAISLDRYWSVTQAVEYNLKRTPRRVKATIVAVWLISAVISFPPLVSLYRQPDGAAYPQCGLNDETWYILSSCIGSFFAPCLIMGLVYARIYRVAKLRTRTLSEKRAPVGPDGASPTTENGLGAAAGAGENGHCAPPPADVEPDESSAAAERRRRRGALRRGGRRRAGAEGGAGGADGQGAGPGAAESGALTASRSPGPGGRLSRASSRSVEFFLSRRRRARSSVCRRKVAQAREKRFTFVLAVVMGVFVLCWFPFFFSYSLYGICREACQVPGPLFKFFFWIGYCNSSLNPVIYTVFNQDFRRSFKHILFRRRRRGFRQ

Take `CN1CCN(C(=O)CSc2nc(-c3ccncc3)ccc2C#N)CC1`: in experiment [1], the cell count was 690. The inhibition was -11.2% (inactive) in experiment [1], -21.2% (inactive) in experiment [2], -7.28% (inactive) in experiment [4] and -6.09% (inactive) in experiment [9]. This compound also came in with a nuclei count in experiment [2] of 192%. The z-score in [3] (setting [10]) was 0.498; in experiment [3] (setting [11]), 0.894; in experiment [3] (setting [12]), -1.8. Moreover, in [5], the fluorescence slope was -0.416 (inactive). Besides, the NADPH fluorescence slope in [6] was -5e-05 (inactive). Further, in experiment [7], the slope was 0.00348 (inactive). Also, the call in experiment [8] was inactive.
In the case of `COc1ccc(/C(O)=C2/C(=O)C(=O)N(CCN3CCOCC3)C2c2ccccn2)cc1` (centres undefined), in experiment [1], the cell count amounted to 316. The inhibition in experiment [1] is -13.6% (inactive); in [2] it was 25.6% (inactive); in experiment [4], -7.79% (inactive); in experiment [9], 25.9% (inactive). In experiment [2], this compound came in with a nuclei count of 75.8%. In addition, the z-score is -1.25 in experiment [3] (setting [10]), 0.879 in experiment [3] (setting [11]) and 1.18 in experiment [3] (setting [12]). Moreover, in experiment [5], the fluorescence slope is -0.44 (inactive). In addition, in experiment [6], the NADPH fluorescence slope was -1.3e-05 (inactive). For the same compound, the slope in [7] is 0.00633 (inactive). The compound was called inactive in experiment [8].
For the compound `CN(Cc1c(O)ccc2c1oc(=O)c1ccccc12)C1CCCCC1`, the cell count in [1] was 585. The inhibition in [1] was -2.8% (inactive); in experiment [2], 6.7% (inactive); in [4], -4.27% (inactive); in experiment [9], 3.79% (inactive). Also, the nuclei count in experiment [2] is 172%. Moreover, the z-score stood at 0.636 in experiment [3] (setting [10]), 0.684 in [3] (setting [11]) and 0.214 in experiment [3] (setting [12]). Further, the fluorescence slope in experiment [5] is -0.348 (inactive). Further, the NADPH fluorescence slope in experiment [6] was -7e-05 (inactive). Moreover, in [7], the slope is 0.00514 (inactive). For the same compound, the result in experiment [8] was inactive.
Turning to `Cc1cc(C)nc(N(C#N)CC(=O)N(c2ccccc2)C(C)C)n1`, the cell count in experiment [1] was determined as 584. Further, the inhibition was -10.3% (inactive) in experiment [1], 50% (inactive) in [2], -11% (inactive) in [4] and 5.11% (inactive) in experiment [9]. In [2], this compound showed a nuclei count of 140%. The z-score in experiment [3] (setting [10]) is -1.19; in experiment [3] (setting [11]), -0.154; in experiment [3] (setting [12]) it was 2.33. The fluorescence slope in experiment [5] was -0.345 (inactive). Besides, the NADPH fluorescence slope in experiment [6] was -2.8e-05 (inactive). Also, the slope in [7] is 0.00548 (inactive). For the same compound, in [8], the result was inactive.
Turning to `Cc1ccc(S(=O)(=O)c2cc3c(=O)n4ccccc4nc3n(C)c2=N)cc1`, the cell count in experiment [1] worked out at 563. Besides, the inhibition in experiment [1] is -16.4% (inactive); in experiment [2], -78% (inactive); in experiment [4] it was -16.8% (inactive); in experiment [9], 1.37% (inactive). The compound further displayed a nuclei count in experiment [2] of 162%. The z-score was 0.476 in [3] (setting [10]), -0.181 in experiment [3] (setting [11]) and 0.227 in experiment [3] (setting [12]). Also, the fluorescence slope in [5] is -0.453 (inactive). Further, the NADPH fluorescence slope in experiment [6] is -3.3e-05 (inactive). Also, the slope in experiment [7] was 0.00439 (inactive). Also, the compound was classed as inactive in experiment [8].
Take `O=C(c1ccccc1F)N1CCC(N2CCCCCC2)CC1`: in experiment [1], the cell count stood at 332. Further, the inhibition was -3.1% (inactive) in experiment [1], -138% (inactive) in experiment [2], 15.1% (inactive) in experiment [4] and 50.6% (active) in experiment [9]. In experiment [2], this compound showed a nuclei count of 95.6%. Also, the z-score in [3] (setting [10]) is 0.261; in experiment [3] (setting [11]), -1.02; in experiment [3] (setting [12]) it was -0.289. Besides, in experiment [5], the fluorescence slope is -0.493 (inactive). Further, the NADPH fluorescence slope in experiment [6] is -1.4e-05 (inactive). In [7], the slope was 0.00789 (inactive). For the same compound, the outcome in experiment [8] was inactive.
Take `COc1ccc(/C(O)=C2/C(=O)C(=O)N(c3ncccn3)C2c2ccc(OC)c(OC)c2)cc1` (centres undefined): the cell count in experiment [1] amounted to 584. Further, the inhibition in [1] was -2.6% (inactive); in [2], -34.9% (inactive); in experiment [4], 0.671% (inactive); in experiment [9], 3.9% (inactive). In experiment [2], this compound showed a nuclei count of 176%. Also, the z-score was -1.58 in [3] (setting [10]), 0.795 in experiment [3] (setting [11]) and 2.34 in experiment [3] (setting [12]). In addition, the fluorescence slope in [5] is -0.352 (inactive). The NADPH fluorescence slope in experiment [6] is -4.6e-05 (inactive). Also, in experiment [7], the slope was 0.0049 (inactive). Besides, the call in experiment [8] was inactive.
Turning to `CCOC(=O)c1cc2c(=O)n3cccc(C)c3nc2n(Cc2cccnc2)c1=N`, in experiment [1], the cell count worked out at 583. For the same compound, the inhibition was 3.3% (inactive) in experiment [1], -66.9% (inactive) in experiment [2], 4.25% (inactive) in experiment [4] and 58.8% (active) in [9]. In experiment [2], this compound yielded a nuclei count of 157%. In addition, the z-score in [3] (setting [10]) was 0.481; in [3] (setting [11]), -1.62; in [3] (setting [12]), 0.0154. For the same compound, the fluorescence slope in experiment [5] is -0.457 (inactive). Besides, in experiment [6], the NADPH fluorescence slope is -0.000115 (inactive). The slope in experiment [7] is 0.00416 (inactive). Besides, the compound was called inactive in experiment [8].
As to `CCN(CC)CCNC(=O)c1c(C)oc2cc(Br)c(OC)cc12`, in [1], the cell count was 496. Besides, the inhibition was -8.7% (inactive) in [1], -70.3% (inactive) in experiment [2], 15.8% (inactive) in [4] and -1.94% (inactive) in [9]. Also, in [2], the nuclei count stood at 112%. Besides, the z-score is 2.28 in [3] (setting [10]), 0.845 in experiment [3] (setting [11]) and -0.848 in experiment [3] (setting [12]). In addition, the fluorescence slope in experiment [5] was -0.55 (inactive). For the same compound, in [6], the NADPH fluorescence slope was -3.1e-05 (inactive). Besides, the slope in experiment [7] was 0.0063 (inactive). The call in experiment [8] was inactive.
For the compound `CC(=O)c1cc(C#N)c(SCc2ccncc2)nc1C`, the cell count in experiment [1] turned out to be 591. Also, the inhibition in experiment [1] is -18.5% (inactive); in experiment [2], 40% (inactive); in experiment [4] it was -2.29% (inactive); in [9], -20.5% (inactive). In experiment [2], this compound displayed a nuclei count of 122%. The z-score is 1.87 in experiment [3] (setting [10]), -0.619 in experiment [3] (setting [11]) and 1.67 in [3] (setting [12]). In experiment [5], the fluorescence slope was -0.548 (inactive). For the same compound, the NADPH fluorescence slope in [6] was -8.8e-06 (inactive). Also, the slope in [7] was 0.00573 (inactive). For the same compound, the compound was called inactive in experiment [8].
`Cc1cc(C)nc(CC(N)=O)n1`: in experiment [1], the cell count came to 623. The inhibition in [1] was -3.1% (inactive); in [2], 3.3% (inactive); in experiment [4], 6.04% (inactive); in [9] it was 14.5% (inactive). Further, in experiment [2], the nuclei count was determined as 142%. The z-score in experiment [3] (setting [10]) was 0.214; in experiment [3] (setting [11]), 0.0631; in [3] (setting [12]), 0.457. Further, in [5], the fluorescence slope is -0.508 (inactive). The NADPH fluorescence slope in experiment [6] was -4e-05 (inactive). The slope in [7] is 0.0046 (inactive). Also, the result in experiment [8] was inactive.
Take `CC(=O)c1cc(C#N)c(SCC(=O)C(C)(C)C)nc1C`: in [1], the cell count amounted to 620. Besides, the inhibition in [1] was -22.5% (inactive); in experiment [2], 43.4% (inactive); in [4] it was -3.95% (inactive); in experiment [9], 42.5% (inactive). The compound further showed a nuclei count in experiment [2] of 103%. Besides, the results for the z-score in experiment [3] (setting [10]), in experiment [3] (setting [11]) and in experiment [3] (setting [12]) were -0.699, -0.489 and -0.711, respectively. Further, the fluorescence slope in [5] was -0.462 (inactive). Further, the NADPH fluorescence slope in experiment [6] was -1.9e-05 (inactive). In addition, the slope in experiment [7] is 0.00715 (inactive). The compound was called inactive in experiment [8].
For `OCCNc1nc(-c2ccccc2)c2ccccc2n1`, in experiment [1], the cell count was 419. Moreover, the inhibition in experiment [1] is -4.7% (inactive); in [2], -153% (inactive); in experiment [4] it was -10.1% (inactive); in [9] it was -5.43% (inactive). The same compound had a nuclei count in experiment [2] of 133%. Moreover, the z-score in experiment [3] (setting [10]) was -0.162; in experiment [3] (setting [11]), 1.09; in [3] (setting [12]) it was -0.852. Further, the fluorescence slope in experiment [5] was -0.341 (inactive). Also, the NADPH fluorescence slope in experiment [6] was -1.3e-05 (inactive). In [7], the slope was 0.00672 (inactive). The result in experiment [8] was inactive.

The term inhibition denotes the relative decrease from the control value, in per cent.

The values above are taken from PubChem BioAssay.
